Key:
[1] = molecular target: T1, Nuclear receptor subfamily 0 group B member 2 (Homo sapiens) (UniProt Q15466); assay: Displacement of [5,5'-3H2]AHPN from human recombinant GST-SHP at 50 uM by liquid scintillation counting relative to 3-Cl-AHPC
T1 sequence (whole entry): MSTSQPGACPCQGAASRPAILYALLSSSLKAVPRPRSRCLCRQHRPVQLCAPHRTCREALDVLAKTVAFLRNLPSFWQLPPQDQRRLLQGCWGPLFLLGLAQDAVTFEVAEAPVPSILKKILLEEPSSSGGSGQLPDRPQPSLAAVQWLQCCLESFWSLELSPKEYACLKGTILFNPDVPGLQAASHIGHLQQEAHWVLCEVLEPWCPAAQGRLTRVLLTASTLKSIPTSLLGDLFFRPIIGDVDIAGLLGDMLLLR
Method in brief: (§1)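 Recombinant GST–human SHP was bound to glutathione–Sepharose beads and incubated 2 h with 5 nM [5,5′-3H2]AHPN with or without competitor (1.0, 5.0 or 50 μM). Beads were washed twice and counted. Displacement was expressed relative to 50 μM 3-Cl-AHPC set as 100%.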

[2] = molecular target: T2, Tyrosine-protein phosphatase non-receptor type 11 (Homo sapiens, UniProt Q06124); assay: Inhibition of SHP2 overexpressed in human KG1 cells; type: cell-based, KG-1
T2 sequence (Q06124 whole entry): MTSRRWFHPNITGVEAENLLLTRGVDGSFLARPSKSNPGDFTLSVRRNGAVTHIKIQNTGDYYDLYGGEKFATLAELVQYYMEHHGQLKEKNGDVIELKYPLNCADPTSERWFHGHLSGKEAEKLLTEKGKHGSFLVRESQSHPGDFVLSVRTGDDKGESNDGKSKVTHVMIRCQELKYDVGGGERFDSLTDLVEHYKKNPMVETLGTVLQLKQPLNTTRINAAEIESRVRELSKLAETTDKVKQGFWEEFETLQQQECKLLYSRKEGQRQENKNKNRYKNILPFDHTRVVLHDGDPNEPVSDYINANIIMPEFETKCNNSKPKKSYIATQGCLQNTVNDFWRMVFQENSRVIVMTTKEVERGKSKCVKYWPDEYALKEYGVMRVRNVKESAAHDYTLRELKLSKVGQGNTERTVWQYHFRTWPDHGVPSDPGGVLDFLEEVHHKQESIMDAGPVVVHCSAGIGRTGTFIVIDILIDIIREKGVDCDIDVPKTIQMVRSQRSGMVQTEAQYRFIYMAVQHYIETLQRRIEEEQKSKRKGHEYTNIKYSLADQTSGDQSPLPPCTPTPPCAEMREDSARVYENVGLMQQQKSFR
Method in brief: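 Shp-2 PTP activity was measured as hydrolysis of the fluorogenic substrate 6,8-difluoro-4-methylumbelliferyl phosphate in the presence of analogue in Me2SO or Me2SO alone (final concentration 5%).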

[3] = Antiproliferative activity against human H292 cells after 72 hrs by MTT assay; type: functional, cell-based; details: NCI-H292, 72 h
Method in brief: (§2)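 Cells attached for 24 h, then exposed 72 h to analogue in Me2SO or Me2SO alone (final Me2SO 0.1%), with media and compound renewed after 48 h. Viable cells were measured by MTS tetrazolium reduction in three replicates. Top concentration tested per compound was 2.5, 5, 10, 20 or 100 μM.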

[4] = Antiproliferative activity against human KG1 AML cells at 5 uM after 48 hrs by MTT assay; type: functional; details: in the assay text read “by hemocytometer cell counting” for “by MTT assay”
Method in brief: (§3)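 KG-1 cells in 5% FBS medium attached overnight, then treated 48 h with analogue in Me2SO or Me2SO alone (final 0.1%). Cells were harvested and counted by hemocytometer in triplicate wells. Highest concentration evaluated was 5 μM.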

KG-1 [5] = assay: Induction of apoptosis in human KG1 cells at 1.0 uM […] by acridine orange staining; type: functional
DU-145 [6] = assay: Antiproliferative activity against human DU145 cells after 72 hrs by MTT assay; type: functional, cell-based; details: DU-145, 72 h; method in brief: as §2
DU-145 [7] = assay: Antiproliferative activity against human DU145 cells at 100 uM after 72 hrs by MTT assay; type: functional; details: DU-145, 72 h; method in brief: as §2
KG-1 [8] = assay: Induction of apoptosis in human KG1 cells at 5.0 uM […] by acridine orange staining; type: functional
[9] = molecular target: T3, Nuclear receptor subfamily 0 group B member 2 (Homo sapiens, UniProt Q15466); assay: Displacement of [5,5'-3H2]AHPN from human recombinant GST-SHP by liquid scintillation counting relative to 3-Cl-AHPC; method in brief: as §1
T3 sequence (Q15466 whole entry): T1 sequence (whole entry)

[10] = Antiproliferative activity against human KG1 AML cells after 48 hrs by MTT assay; type: functional, cell-based; details: in the assay text read “by hemocytometer cell counting” for “by MTT assay”; method in brief: as §3
[11] = Antiproliferative activity against human H292 cells at 100 uM after 72 hrs by MTT assay; type: functional; details: NCI-H292, 72 h; method in brief: as §2
MDA-MB-231 [12] = assay: Antiproliferative activity against human MDA-MB-231 cells at 100 uM after 72 hrs by MTT assay; type: functional; details: MDA-MB-231, 72 h; method in brief: as §2
MDA-MB-231 [13] = assay: Antiproliferative activity against human MDA-MB-231 cells after 72 hrs by MTT assay; type: functional, cell-based; details: MDA-MB-231, 72 h; method in brief: as §2
[14] = Antiproliferative activity against human H292 cells at 20 uM after 72 hrs by MTT assay; type: functional; details: NCI-H292, 72 h; method in brief: as §2
MDA-MB-231 [15] = assay: Antiproliferative activity against human MDA-MB-231 cells at 20 uM after 72 hrs by MTT assay; type: functional; details: MDA-MB-231, 72 h; method in brief: as §2
DU-145 [16] = assay: Antiproliferative activity against human DU145 cells at 20 uM after 72 hrs by MTT assay; type: functional; details: DU-145, 72 h; method in brief: as §2
[17] = Antiproliferative activity against human H292 cells at 5 uM after 72 hrs by MTT assay; type: functional; details: NCI-H292, 72 h; method in brief: as §2
DU-145 [18] = assay: Antiproliferative activity against human DU145 cells at 5 uM after 72 hrs by MTT assay; type: functional; details: DU-145, 72 h; method in brief: as §2
MDA-MB-231 [19] = assay: Antiproliferative activity against human MDA-MB-231 cells at 5 uM after 72 hrs by MTT assay; type: functional; details: MDA-MB-231, 72 h; method in brief: as §2
KG-1 [20] = assay: Induction of apoptosis in human KG1 cells at 25 uM […] by acridine orange staining; type: functional
KG-1 [21] = assay: Induction of apoptosis in human KG1 cells after 48 hrs by acridine orange staining; type: functional, cell-based; details: KG-1, 48 h
[22] = Antiproliferative activity against human H292 cells at 10 uM after 72 hrs by MTT assay; type: functional; details: NCI-H292, 72 h; method in brief: as §2
DU-145 [23] = assay: Antiproliferative activity against human DU145 cells at 10 uM after 72 hrs by MTT assay; type: functional; details: DU-145, 72 h; method in brief: as §2
MDA-MB-231 [24] = assay: Antiproliferative activity against human MDA-MB-231 cells at 10 uM after 72 hrs by MTT assay; type: functional; details: MDA-MB-231, 72 h; method in brief: as §2

Row | SMILES | Activity [1] [%] | IC50 [2] [µM] | IC50 [3] [µM] | Activity [4] [%] | Activity (KG-1 [5]) [%] | IC50 (DU-145 [6]) [µM] | Activity (KG-1 [8]) [%] | IC50 [9] [µM] | IC50 [10] [µM] | IC50 (MDA-MB-231 [13]) [µM] | inhibition at 10 µM [22] [%] | inhibition at 10 µM (DU-145 [23]) [%] | inhibition at 10 µM (MDA-MB-231 [24]) [%] | further results
1 | O=C(O)/C=C/c1ccc(-c2ccc(F)c(C34CC5CC(CC(C5)C3)C4)c2)c(Cl)c1 | 90 | 2.11 | 6 | 0 | 0 | 16 | 0 | 1 | > 5 | 67 |  |  |  | inhibition at 100 µM (DU-145 [7]): 84%; inhibition at 100 µM [11]: 95%; inhibition at 100 µM (MDA-MB-231 [12]): 83%
2 | CC1(c2cc(-c3ccc(/C=C/C(=O)O)cc3Cl)ccc2O)SCCCS1 |  | 10.2 | > 20 | 0 | 5 | > 20 | 5 |  | > 5 | > 20 |  |  |  | inhibition at 20 µM [14]: 6%; inhibition at 20 µM (MDA-MB-231 [15]): 13%; inhibition at 20 µM (DU-145 [16]): 8%
3 | CC12CC3CC(C)(C1)CC(c1cc(-c4ccc(/C=C/C(=O)O)cc4Cl)ccc1O)(C3)C2 | 103 | 2.27 | 3.6 | 0 | 0 | > 5 | 0 | 0.5 | > 5 | > 5 |  |  |  | inhibition at 5 µM [17]: 66%; inhibition at 5 µM (DU-145 [18]): 23%; inhibition at 5 µM (MDA-MB-231 [19]): 7%; Activity (KG-1 [20]): 83%; IC50 (KG-1 [21]): 13.5 µM
4 | Cc1cccc(C)c1-c1cc(-c2ccc(/C=C/C(=O)O)cc2Cl)ccc1O |  | 19.9 | > 10 | 0 | 0 | > 10 | 0 |  | > 5 | > 10 | 0 | 4 | 0 | 
5 | CC(C)(C)C#Cc1cc(-c2ccc(/C=C/C(=O)O)cc2Cl)ccc1O |  | 0.45 | > 10 | 22 | 0 | > 10 | 0 |  | > 5 | > 10 | 14 | 13 | 4 | 
